This is an account of results in ChEMBL document CHEMBL1127734, “Selective ligands for rat A3 adenosine receptors: structure-activity relationships of 1,3-dialkylxanthine 7-riboside derivatives” (J Med Chem, 1994).

One test deals with T1, Adenosine receptor A1 (Rattus norvegicus, UniProt P25099).
T1 sequence (P25099 whole entry): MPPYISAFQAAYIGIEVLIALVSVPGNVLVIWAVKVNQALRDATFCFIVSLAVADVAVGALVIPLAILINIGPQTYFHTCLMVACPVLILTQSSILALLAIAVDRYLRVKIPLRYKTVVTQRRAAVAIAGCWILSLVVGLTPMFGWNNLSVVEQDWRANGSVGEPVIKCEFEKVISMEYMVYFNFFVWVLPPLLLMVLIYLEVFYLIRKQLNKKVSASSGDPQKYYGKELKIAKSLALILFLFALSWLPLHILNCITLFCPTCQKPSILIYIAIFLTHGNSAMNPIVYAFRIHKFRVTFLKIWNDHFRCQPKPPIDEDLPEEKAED
Description: Tested for the displacement of specific [3H]PIA in rat brain membranes of A1 receptor. Format: cell membranes.

The target in a further test is T2, Adenosine receptor A3 (Rattus norvegicus, UniProt P28647).
T2 sequence (P28647 whole entry): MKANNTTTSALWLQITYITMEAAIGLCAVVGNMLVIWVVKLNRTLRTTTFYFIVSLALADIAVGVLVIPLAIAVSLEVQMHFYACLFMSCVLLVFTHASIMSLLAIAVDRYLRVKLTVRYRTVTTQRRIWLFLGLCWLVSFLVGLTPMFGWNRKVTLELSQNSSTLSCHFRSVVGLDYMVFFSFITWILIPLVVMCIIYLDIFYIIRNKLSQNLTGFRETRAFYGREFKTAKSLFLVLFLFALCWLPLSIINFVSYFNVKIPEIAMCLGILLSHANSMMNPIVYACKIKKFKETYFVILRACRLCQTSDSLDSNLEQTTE
Description: Displacement of specific [125]AB-MECA binding in membranes of CHO cells stably transfected with the rat A3-cDNA. Format: cell membranes.

The target of test [1] is Adenosine receptors; A1 & A3 (Rattus norvegicus) (UniProt P25099+P28647). Description: Selectivity ratio (Ki's)for A1 and A3 receptors in rat brain. The test is classed as tissue-based. In short, it runs like this: (§1)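 Ratio of Ki values from rat A1 (cortical, [3H]PIA) or A2a (striatal, [3H]CGS 21680) binding over Ki from rat A3 binding ([125I]AB-MECA, CHO membranes). Where one value is only a percent displacement, a conservative boundary estimate of the ratio is given.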

The target in test [2] is Adenosine receptor A2a and A3 (Rattus norvegicus) (UniProt P30543+P28647). Description: Selectivity for A2a and A3 receptors in rat brain as ratio of Ki. Format: tissue-based. A digest of the protocol: as §1
Chain of Adenosine receptor A2a and A3 (Rattus norvegicus) (P30543 whole entry, looked up, one chain of several): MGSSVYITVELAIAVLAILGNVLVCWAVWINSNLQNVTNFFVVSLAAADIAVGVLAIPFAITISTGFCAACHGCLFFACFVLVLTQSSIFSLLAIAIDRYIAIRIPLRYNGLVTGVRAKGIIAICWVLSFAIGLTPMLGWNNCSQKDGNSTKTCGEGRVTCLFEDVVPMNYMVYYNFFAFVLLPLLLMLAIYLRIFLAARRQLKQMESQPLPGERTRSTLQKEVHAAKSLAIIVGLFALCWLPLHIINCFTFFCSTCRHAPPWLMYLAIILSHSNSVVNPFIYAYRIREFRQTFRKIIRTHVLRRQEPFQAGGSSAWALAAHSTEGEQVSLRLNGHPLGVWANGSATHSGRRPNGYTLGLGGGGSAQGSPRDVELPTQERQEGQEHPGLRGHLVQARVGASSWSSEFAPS
Another test addresses Adenosine receptor A2a (Rattus norvegicus, UniProt P30543). Description: Displacement of specific [3H]- CGS-21680 in rat striatal membranes A2a receptor. The test is classed as cell membranes, Membrane. In short, it runs like this:
(§2)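 Rat striatal membranes; [3H]CGS 21680 binding at A2a receptors. Adenosine deaminase (3 units/mL) present during membrane preparation, which includes a 30 °C, 30 min incubation, and during radioligand incubation.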

For test [3], the target named is Adenosine receptor A2a (Rattus norvegicus) (UniProt P30543). Description: Displacement of [3H]CGS-21680 from A2a receptor of rat striatal membrane at 10e-5 M. In short, it runs like this: as §2
Chain of Adenosine receptor A2a (Rattus norvegicus) (P30543 whole entry): as the sequence (P30543 whole entry, looked up, one chain of several) above
In general terms: In a radioligand displacement assay an active substance lowers the binding of a labelled ligand.

Test [4] shares this target. Description: Displacement of specific [3H]- CGS-21680 in rat striatal membranes A2a receptor at 10e-4 M concentration. Format: cell membranes. Conditions: Membrane.
In test [5] the target is T3, Adenosine receptor A1 (Rattus norvegicus) (UniProt P25099).
T3 sequence (whole entry): T1 sequence (P25099 whole entry)
Description: Percent displacement of [3H]PIA from A1 receptor of rat brain membrane at 10e-4 M. In short, it runs like this:
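A1 receptor binding in rat cortical membranes with [3H]-(R)-PIA. Adenosine deaminase (3 units/mL) present during membrane preparation, which includes a 30 °C, 30 min incubation, and during radioligand incubation. Result given as displacement of specific binding, as Ki or as percent displacement at the stated concentration.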

Test [6] concerns the target Adenosine receptor A2a (Rattus norvegicus) (UniProt P30543). Description: Displacement of [3H]CGS-21680 from A2a receptor of rat striatal membrane at 10e-4 M. In short, it runs like this:
as §2

For test [7] the target is unchanged. Description: Displacement of [3H]- CGS-21680 from A2a receptor of rat striatal membrane at 3*10e-4 M. A digest of the protocol: as §2

pKi: −log10 of the molar value.

As usually defined, the pKi is the Ki on a negative log10 scale, so that one unit is a factor of ten. A lower pKi goes with a large Ki. What is called inhibition is how much of the control response was suppressed. A lower inhibition goes with a response near the control.

Chain of Adenosine receptor A2a (P30543 whole entry): as the sequence (P30543 whole entry, looked up, one chain of several) above

On to `CCCCCn1c(=O)c2c(ncn2C2O[C@H](CO)[C@@H](O)[C@H]2O)n(CCCCC)c1=O` (some centres not stated), for which the pKi at Adenosine receptor A1 is 5.06; at Adenosine receptor A3 it was 5.32; at Adenosine receptor A2a, 4.33. Also, the Selectivity ratio in [1] stood at 1.8; in [2], 9.8.

For the molecule `CCCCn1c(=O)c2c(ncn2C2O[C@H](C(N)=O)[C@@H](O)[C@H]2O)n(CCCC)c1=O` (some centres not stated), the pKi is 4.82 at Adenosine receptor A3 and 4.26 at Adenosine receptor A2a. In addition, the figures for the Selectivity ratio in test [1] and in test [2] were 0.2 and 3.6, respectively.

Regarding `CCCCCCn1c(=O)c2c(ncn2C2O[C@H](CO)[C@@H](O)[C@H]2O)n(CCCCCC)c1=O` (some centres not stated), the pKi is 5.01 at Adenosine receptor A1 and 4.37 at Adenosine receptor A3. Further, the inhibition in [3] is 7.8%. The Selectivity ratio in [1] is 0.23.

`CCCn1c(=O)c2c(ncn2C2O[C@H](CO)[C@@H](O)[C@H]2O)n(CCC)c1=O` (some centres not stated): the pKi was 4.80 at Adenosine receptor A1 and 4.09 on Adenosine receptor A3. In [4], this molecule showed an inhibition of 32%. In addition, the Selectivity ratio in test [1] is 0.2; in [2], over 1.

Regarding `CCCCn1c(=O)c2c(ncn2C2O[C@H](CO)[C@@H](O)[C@H]2O)n(CCCC)c1=O` (some centres not stated), the pKi on Adenosine receptor A1 was 5.38; on Adenosine receptor A3, 5.22; on Adenosine receptor A2a it was 4.71. Moreover, the Selectivity ratio in test [1] worked out at 0.69; in test [2] it was 3.2.

With `CCCCn1c(=O)c2c(ncn2C2O[C@H](CO)[C@@H](O)[C@H]2O)n(Cc2ccccc2)c1=O` (some centres not stated), the pKi at Adenosine receptor A1 was 5.66; on Adenosine receptor A3 it was 4.89; on Adenosine receptor A2a it was 5.06. For the same molecule, the Selectivity ratio came to 0.17 in test [1] and 0.67 in test [2].

At Adenosine receptor A3, `COc1nc2c(c(=O)n(C)c(=O)n2C)n1C1O[C@H](CO)[C@@H](O)[C@H]1O` (some centres not stated) had a pKi of 7.13. Besides, the inhibition in test [4] turned out to be 4%; in [5] it was 21%. Moreover, the Selectivity ratio in [1] and in [2] was over 1 in each case.

Consider `CCCCn1c(=O)c2c(ncn2C2O[C@H](C(=O)NCC)[C@@H](O)[C@H]2O)n(CCCC)c1=O` (some centres not stated), for which the pKi at Adenosine receptor A1 was 5.21; on Adenosine receptor A3, 6.22; at Adenosine receptor A2a, 4.42. Also, the Selectivity ratio in [1] amounted to 10; in [2], 63.

In the case of `CCCCCCn1c(=O)c2c(ncn2C2O[C@H](C(=O)NC)[C@@H](O)[C@H]2O)n(CCCCCC)c1=O` (some centres not stated), the pKi on Adenosine receptor A1 is 4.51; on Adenosine receptor A3, 4.99. In [4], this molecule gave an inhibition of 0%. In addition, the figures for the Selectivity ratio in test [1] and in test [2] were 3 and over 10, respectively.

For the molecule `CCCCn1c(=O)c2c(ncn2C2O[C@H](C(=O)N(C)C)[C@@H](O)[C@H]2O)n(CCCC)c1=O` (some centres not stated), the pKi at Adenosine receptor A1 is 5.04; at Adenosine receptor A3, 3.64; on Adenosine receptor A2a it was 4.27. Besides, the Selectivity ratio came to 0.04 in test [1] and 0.23 in [2].

As for `CCCCn1c(=O)c2c(ncn2C2O[C@H](CO)[C@@H](O)[C@H]2O)n(CCCC)c1=S` (some centres not stated), the pKi is 5.65 at Adenosine receptor A1, 5.85 at Adenosine receptor A3 and 5.37 at Adenosine receptor A2a. For the same molecule, the Selectivity ratio was 1.6 in test [1] and 3 in test [2].

On Adenosine receptor A3, `CCCCCn1c(=O)c2c(ncn2C2O[C@H](C(=O)NC)[C@@H](O)[C@H]2O)n(CCCCC)c1=O` (some centres not stated) showed a pKi of 5.58. In [4], the inhibition was 2%. Moreover, the Selectivity ratio is 4.3 in test [1] and over 1 in test [2].

Molecule `Cn1c(=O)c2c(ncn2C2O[C@H](CO)[C@@H](O)[C@H]2O)n(C)c1=O` (some centres not stated) came in with an inhibition in test [6] of 2%. Besides, the pKi at Adenosine receptor A1 is 4.57; at Adenosine receptor A3 it was 4.05. Further, the results for the Selectivity ratio in test [1] and in [2] were 0.3 and over 1, respectively.

Consider `CCCCn1c(=O)c2c(ncn2C2O[C@H](C(=O)OC)[C@@H](O)[C@H]2O)n(CCCC)c1=O` (some centres not stated), for which the pKi on Adenosine receptor A1 is 5.43; on Adenosine receptor A3, 5.49. Besides, the Selectivity ratio in [1] was 1.2; in test [2] it was over 1. The same molecule had an inhibition in [7] of 0%.
